This is one part of a sample in which hits are shown more often than they occur.
INS-1E rescue: preserves ATP levels in cytokine-treated INS-1E cells; INS-1E cytokine-induced death, ATP luminescence, 48 h; normalised: neutral wells 0, positive control 100; protection from cytokine-induced ATP loss, % at 10 µM; actives 0.1% (n = 20,000); AID 488910;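 active = mean replicate protection from cytokine-induced ATP loss at least 50% and at least 75% of replicates each reaching 50%; inconclusive = meets only one of the two criteria, mean or replicate share; inactive = fails both the mean and replicate share criteria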
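Assay system – rat INS-1E insulinoma cell line · Quantity – 8000 cells per well · Buffer or medium – RPMI without phenol red, 5% FBS · Schedule – 48 h co-treatment, 10 min post-lysis read · Technique – luminescent ATP assay (CellTiter-Glo)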
A1 apoptosis 2: compounds inhibiting A1, read as caspase activation. MEF A1-2A-BIM cells, caspase-Glo luminescence, 3 h; percent of clofoctol response, DMSO zero. caspase activation, % (concentration not given with the values). 24,000 tested, under 10 active. AID 2465; in the data active = caspase activation above about 5.9%; inconclusive = no clear call, values can overlap the other calls; inactive = below about 2.2%
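Material: mouse embryonic fibroblasts co-expressing A1 and BIM (A1-2A-BIM), primed for A1 dependence / Quantity: 2500 cells/well / Buffer or medium: RPMI-1640 growth medium with 10% FBS / Doses: 50 nL compound per well, pinned / Schedule: 3 h compound exposure at 37 °C / Signal: Caspase-Glo luminescence (DEVD substrate) / Measure: Caspase-3/7 activation, seen as rise in luminescence signal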
T cruzi HTS: blocks T. cruzi growth inside host cells. actives 4.9% (n = 22,000). intracellular Trypanosoma cruzi in host cells, plate reader. activity score (inhibition), % at 5.01 µM; in the data active = activity score above about 55%; inconclusive = no clear call, values can overlap the other calls;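 also: parasites and compound incubated about four days before reading; 0% = median of neutral control wells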
Numbers without * were called inactive; ? = inconclusive; . = not tested or not shown.

SMILES	INS-1E rescue	A1 apoptosis 2	T cruzi HTS
C[C@H](CO)N1C[C@H](C)[C@@H](CN(C)Cc2ccc(-c3ccccc3)cc2)Oc2c(NC(=O)C3CC3)cccc2C1=O	-53	.	69*
C[C@H]1CN([C@@H](C)CO)C(=O)Cc2cc(NC(=O)C3CCCCC3)ccc2O[C@@H]1CN(C)Cc1ccc2c(c1)OCO2	-11	.	66*
C[C@H](CO)N1C[C@H](C)[C@H](CN(C)Cc2ccc(C(F)(F)F)cc2)Oc2ccc(NS(=O)(=O)c3cccs3)cc2C1=O	-14	.	58*
C[C@H]1CN([C@@H](C)CO)C(=O)c2cccc(NC(=O)Nc3ccc(F)cc3)c2O[C@@H]1CN(C)Cc1ccc(C(F)(F)F)cc1	-11	-1	13
Cc1cc(C(=O)Nc2cccc3c2O[C@H](CN(C)C(=O)Nc2ccccc2)[C@@H](C)CN([C@@H](C)CO)C3=O)n(C)n1	4	0	-41
C[C@@H]1CN([C@@H](C)CO)C(=O)c2cccc(NC(=O)c3ccncc3)c2O[C@@H]1CN(C)Cc1ccc(-c2ccccc2)cc1	-22	.	58*
C[C@H](O)[C@H](O)[C@@H](O)[C@@H](O)/C=N/NC(=O)c1ccccn1	8	0	-6
C[C@@H]1CN([C@H](C)CO)C(=O)c2cc(NC(=O)Cn3cnnn3)ccc2O[C@H]1CN(C)S(=O)(=O)c1ccccc1	.	0	3
C[C@H](CO)N1C[C@H](C)[C@@H](CN(C)Cc2ccc(C(=O)Nc3ccccc3N)cc2)Oc2c(NC(=O)Nc3ccc(F)cc3)cccc2C1=O	-9	.	52
C[C@@H]1CN([C@H](C)CO)C(=O)c2cccc(NC(=O)c3ccncc3)c2O[C@H]1CN(C)Cc1ccc(C(F)(F)F)cc1	2	2	79*
OCc1ccc(-c2ccncc2)cc1	.	1	.
O=C(CCCCCC(=O)Nc1ccccc1O)N/N=C/c1ccc(N2CCCC2)cc1	.	0	.
O=C(O)CCCCCC(=O)N/N=C/c1ccc(CO)o1	-1	.	-20
C[C@@H]1CCCCO[C@H](CN(C)S(=O)(=O)c2ccc(F)cc2)[C@H](C)CN([C@H](C)CO)C(=O)c2cc(NS(C)(=O)=O)ccc2O1	.	0	.
C[C@@H]1CCCCO[C@@H](CN(C)Cc2ccncc2)[C@@H](C)CN([C@H](C)CO)C(=O)c2cc(NC(=O)Nc3ccc(C(F)(F)F)cc3)ccc2O1	-3	.	57*
C[C@H](CO)N1C[C@H](C)[C@H](CN(C)Cc2ccc(C(=O)Nc3ccccc3N)cc2)Oc2ccc(NC(=O)CCC(F)(F)F)cc2C1=O	24	.	41
O=C(N/N=C/c1cc(O)ccc1Br)c1ccccc1O	-45	-6	-7
C[C@@H]1CN([C@@H](C)CO)C(=O)c2cccc(NC(=O)c3cnccn3)c2O[C@H]1CN(C)Cc1ccc(C(F)(F)F)cc1	-1	-2	15
C[C@@H]1CN([C@H](C)CO)C(=O)c2cccc(NC(=O)Nc3ccc(C(F)(F)F)cc3)c2O[C@@H]1CN(C)Cc1ccc2c(c1)OCO2	-27	1	?
COc1ccc(S(=O)(=O)N(C)C[C@H]2Oc3c(NC(=O)Nc4ccc(C(F)(F)F)cc4)cccc3C(=O)N([C@@H](C)CO)C[C@@H]2C)cc1	-39	-1	70*
O=C(CCCCCCC(=O)Nc1ccccc1O)N/N=C/c1ccc2c(c1)OCCO2	9	.	13
O=C(CCCCCCC(=O)Nc1ccccc1O)N/N=C/[C@H](O)[C@@H](O)[C@H](O)[C@H](O)CO	-5	0	2
O=C(N/N=C/c1cn(S(=O)(=O)c2ccccc2)c2ccccc12)c1ccccn1	2	0	30
COc1cc(/C=N/NC(=O)CCCCCCC(=O)Nc2ccccc2O)c(Br)cc1O	11	0	3
COC(=O)C(CC#Cc1ccc2c(c1)[C@]1(C(=O)N2)[C@H](c2ccccc2OCCO)N2[C@H](c3ccccc3)[C@H](c3ccccc3)OC(=O)[C@H]2[C@@H]1C(=O)O)C(=O)OC	.	1	.
SMILES	INS-1E rescue	A1 apoptosis 2	T cruzi HTS
O=C(NO)c1cccc(C(=O)N/N=C/c2cccnc2)c1	5	-1	-1
O=C(N/N=C/c1cccnc1Cl)c1ccccn1	0	-7	-8
C[C@@H]1CN([C@@H](C)CO)C(=O)Cc2cc(NC(=O)Nc3cccc4ccccc34)ccc2O[C@H]1CN(C)Cc1ccc(-c2ccccc2)cc1	.	1	.
C[C@@H]1CN([C@H](C)CO)C(=O)Cc2cc(NS(=O)(=O)c3ccc(Cl)cc3)ccc2O[C@H]1CN(C)Cc1ccccc1	-2	.	73*
C[C@H]1CN([C@@H](C)CO)C(=O)c2cc(NC(=O)C3CCCCC3)ccc2O[C@H]1CN(C)C(=O)Nc1ccc(F)cc1	11	.	-6
Cc1ccc(S(=O)(=O)N(C)C[C@@H]2Oc3ncc(-c4cccc(C(F)(F)F)c4)cc3C(=O)N([C@H](C)CO)C[C@@H]2C)cc1	.	0	61*
Cc1ccc(S(=O)(=O)Nc2ccc3c(c2)CC(=O)N([C@H](C)CO)C[C@H](C)[C@H](CN(C)Cc2ccccc2)O3)cc1	-9	-1	41
C[C@H](CO)N1C[C@H](C)[C@@H](CN(C)Cc2ccc(Oc3ccccc3)cc2)Oc2c(NC(=O)Nc3ccc(F)cc3)cccc2C1=O	-36	1	59*
C[C@@H]1CN([C@H](C)CO)C(=O)c2cc(NS(=O)(=O)c3cccs3)ccc2O[C@H]1CN(C)S(=O)(=O)c1ccc(F)cc1	.	.	-7
C[C@@H]1CN([C@H](C)CO)C(=O)Cc2cc(N(C)C)ccc2O[C@H]1CN(C)Cc1ccc(Oc2ccccc2)cc1	-27	.	57*
C[C@@H]1CN([C@H](C)CO)C(=O)Cc2cc(NC(=O)Nc3ccc(F)cc3)ccc2O[C@@H]1CN(C)Cc1ccc(Cl)c(Cl)c1	-14	0	68*
C[C@H]1CN([C@@H](C)CO)C(=O)Cc2cc(NS(=O)(=O)c3ccccc3)ccc2O[C@@H]1CN(C)Cc1ccc(-c2ccccc2)cc1	-14	.	75*
O=C(CCCCC(=O)N/N=C\c1ccc2c(c1)Cc1ccccc1-2)NO	94*	.	17
C[C@@H]1CCCCO[C@@H](CN(C)Cc2ccc(C(F)(F)F)cc2)[C@@H](C)CN([C@@H](C)CO)C(=O)c2cc(NC(=O)Nc3ccc4c(c3)OCO4)ccc2O1	.	-1	.
C[C@@H]1CN([C@@H](C)CO)C(=O)c2cccc(NC(=O)c3ccncc3)c2O[C@H]1CN(C)C(=O)Nc1ccccc1	9	-1	-3
Cc1noc(C)c1S(=O)(=O)Nc1ccc2c(c1)C(=O)N([C@@H](C)CO)C[C@H](C)[C@@H](CN(C)Cc1ccc(Cl)c(Cl)c1)O2	-15	1	66*
C[C@@H]1CN([C@@H](C)CO)C(=O)Cc2cc(NC(=O)Nc3ccc(C(F)(F)F)cc3)ccc2O[C@@H]1CN(C)S(=O)(=O)c1ccc(Cl)cc1	-23	.	81*
